The results in this text go back to ChEMBL document CHEMBL1828529, “Novel human mPGES-1 inhibitors identified through structure-based virtual screening” (Bioorg Med Chem, 2011).

One assay has as its target T1, Prostaglandin E synthase (Homo sapiens, UniProt O14684).
T1 sequence (O14684 whole entry): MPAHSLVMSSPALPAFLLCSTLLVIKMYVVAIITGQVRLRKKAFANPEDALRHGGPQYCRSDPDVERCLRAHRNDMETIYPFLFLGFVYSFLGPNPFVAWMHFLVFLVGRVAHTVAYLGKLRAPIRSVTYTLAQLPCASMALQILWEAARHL
As to the kind of experiment: Inhibition of human recombinant microsomal PGES-1 expressed in freestyle 293-f cells assessed as conversion of PGH2 to PGE2 after 15 mins by enzyme immunoassay. The assay is classed as cell-based. In outline:
(§1)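 Reaction in 0.2 M sodium phosphate pH 7.2 stock with 0.1 M GSH stock. Enzyme and inhibitor preincubated 15 min at room temperature, then started with cold PGH2 (1 μM final) on ice. Stopped after 30 s with SnCl2 in ethanol. PGE2 measured by enzyme immunoassay against an enzyme-free blank.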
In the case of `COCCN(c1ccc(/C=C2\S/C(=N\c3ccccc3)N(C(C)C(=O)O)C2=O)cc1)c1ccccc1OC` (centres undefined), the IC50 is 3.5 µM.

The target of another assay is T2, Prostaglandin E synthase (Homo sapiens) (UniProt O14684).
T2 sequence (whole entry): T1 sequence (O14684 whole entry)
As to the kind of experiment: Inhibition of human recombinant microsomal PGES-1 expressed in freestyle 293-f cells assessed as conversion of PGH2 to PGE2 at 10 uM after 15 mins by enzyme immunoassay. The assay is classed as cell-based. In outline: as §1
Take `N#CCC(=O)N/N=C(\c1nc2ccc(Cl)cc2nc1O)C(O)c1ccc(Cl)cc1` (centres undefined): the inhibition is 50%.

On to `O=C(O)CSc1nc2sc3c(c2c(=O)n1Cc1ccccc1)CCCCC3`, for which the inhibition stood at 20%.

In the case of `CC1CCc2c(sc3ncnc(SC(C)C(=O)O)c23)C1` (centres undefined), the inhibition worked out at 16%.

`CC1(C)C(c2ccc(Cl)cc2)N(O)C2(CCCCC2=O)N1O` (centres undefined): the inhibition was found to be 43%.

For the molecule `CCN1C(=O)C2Cc3c([nH]c4ccccc34)C(c3ccc(Cl)cc3)N2C1=O` (centres undefined), the inhibition came to 10%.

`O=[N+]([O-])C(/C=C(\Cl)[N+](=O)[O-])=C(N1CCCCC1)N1CCCCC1`: the inhibition was 15%.

Turning to `O=[N+]([O-])c1cc2c(c([N+](=O)[O-])c1)Nc1ccccc1N=C2c1ccc(Cl)cc1`, the inhibition turned out to be 26%.

For the molecule `CCOC(=O)Cn1c(=O)c2c(nc3n2CCCN3c2ccc(OCC)cc2)n(C)c1=O`, the inhibition turned out to be 39%.

Turning to `COCCN(c1ccc(/C=C2\S/C(=N\c3ccccc3)N(C(C)C(=O)O)C2=O)cc1)c1ccccc1OC` (centres undefined), the inhibition came to 83%.

With `CC(=O)NC(Cc1ccc(C)cc1)C(=O)NC(Cc1ccc(F)cc1)C(=O)N1CCC(OCc2ccccc2)CC1CCCNC(=N)N` (centres undefined), the inhibition was 31%.

As to `Cc1c(C(=O)O)ccc2c1NC(c1ccc(OCC#N)cc1)C1CC=CC21` (centres undefined), the inhibition came to 39%.

In a further assay the target is T1, Prostaglandin E synthase. As to the kind of experiment: Inhibition of microsomal PGES. In a few lines:
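Compound was preincubated with enzyme for 15 min at room temperature. PGH2 (1 μM final) was added on ice, and the reaction was stopped after 30 s with SnCl2. PGE2 was measured by EIA against an enzyme-free blank.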
`CS(=O)(=O)Nc1ccc([N+](=O)[O-])cc1OC1CCCCC1` [NS-398] returned an IC50 of 20 µM.

As to `CC1=C(CC(=O)O)c2cc(F)ccc2/C1=C\c1ccc([S+](C)[O-])cc1` (centres undefined), the IC50 turned out to be 80 µM.
